TRPC4 act: activators of mouse TRPC4 channel, primary screen, Fluo4 calcium, HEK293 TRPC4beta/mu-opioid cells; AID 2237, 2010; Fluo4 calcium fluorescence; hits give high values; actives 0.49% (n = 310,000); B-score at 10 µM;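 active = B-score above 5 SD of library B-scores, and initial fluorescence ratio not above library mean plus 5 SD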;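 note: positive B-score marks a calcium rise read as TRPC4 activation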
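Test system: HEK293 cells stably co-expressing mouse TRPC4beta and mu-opioid receptor | Schedule: Fluo4 dye loading 45 min at room temperature, 110 s recording | Measured by: Kinetic Fluo4 calcium fluorescence, 5 s baseline at 1 Hz | Evaluation: B score of integrated ratio | Controls: Buffer (low) and maximal DAMGO (high)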
TRPC6 activator: mouse TRPC6 channel activators, primary screen, cell-based, HEK293, membrane potential dye. B-score at 10 µM. HEK293-TRPC6 membrane potential dye fluorescence; hits give high values. actives 0.13% (n = 310,000). Short transient receptor potential channel 6 (Mus musculus), Q61143;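 active = B-score of the integrated fluorescence ratio above library mean plus 3 SD, and starting fluorescence ratio within library mean plus 5 SD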;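 note: higher score means more depolarization so channel activation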
Platelet DG rel: inhibitors of platelet dense granule secretion, primary screen, cell-based, MLPCN, human platelets. actives 0.22% (n = 300,000). human platelet-rich plasma, SFLLRN dense granule ATP release, luminescence. inhibition, %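 (compounds screened at 7.5 µM in platelet-rich plasma)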;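 active = mean replicate score, as percent of positive control, at or above 50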
TRPC4 inh: inhibitors of mouse TRPC4 channel, primary screen, Fluo4 calcium, HEK293 TRPC4beta/mu-opioid cells; B-score at 10 µM; DAMGO-evoked Fluo4 calcium flux; hits give low values; Short transient receptor potential channel 4 (Mus musculus), Q9QUQ5; AID 2247, 2010; actives 0.39% (n = 300,000);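 active = B-score over 3 SD under the library average, no early fluorescence shift, positive overall ratio signal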
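Assay system: HEK293 cells with stable TRPC4beta plus mu-opioid receptor expression; Probe or stimulus: DAMGO in two steps, submaximal then maximal; Dosing: single-point compound dosing; Measured by: Fluo4 calcium-dye fluorescence, kinetic read; Read-out basis: B score from integrated Fluo4 fluorescence ratio.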
TRPC4 potent: positive allosteric modulators of TRPC4, primary screen, cell-based, mouse TRPC4beta, HEK293 mu-opioid, Fluo-4 calcium; Short transient receptor potential channel 4 (Mus musculus), Q9QUQ5; actives 0.42% (n = 310,000); AID 2227, 2009; DAMGO EC20, Fluo-4 Ca2+ flux; hits give high values; B-score at 10 µM;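 active = B-score of calcium response area above 5 SD of library B-scores, with initial fluorescence ratio within 5 SD of library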;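 note: B-score of integrated fluorescence ratio over time as area under calcium response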
TRPC6 inh: mouse TRPC6 channel inhibitors, primary screen, cell-based, HEK293, membrane potential dye. Short transient receptor potential channel 6 (Mus musculus), Q61143. ACh-evoked depolarization; hits give low values. B-score at 10 µM. actives 1.1% (n = 310,000). AID 2553, 2010;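 active = B-score under library mean minus 3 SD, initial fluorescence not abnormally high, positive integrated signal ratio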;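 note: B-score derived from integrated fluorescence ratio over the kinetic read; more negative B-score means stronger inhibition of depolarization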
The depositor's hits bear a star; i = inactive. In the library only some 2.5% were active in any assay of this set; here they are far more common.

SMILES | TRPC4 act | TRPC6 activator | Platelet DG rel | TRPC4 inh | TRPC4 potent | TRPC6 inh
NC(=O)C1CC(=O)N(c2ccc(OCc3ccccc3Cl)cc2)C1 (configuration not stated) | i | i | -4 | i | i | i
CNC(=S)N/N=C(\C)c1ccc(C(C)(C)C)cc1 | i | i | 23 | i | 11* | i
CC(=O)c1c(C)[nH]c(C(=O)OCC(=O)N2CC(C)OC(C)C2)c1C (configuration not stated) | i | i | 9 | i | i | i
CN1CCC(=O)N([C@H](CSc2ccc(Br)cc2)Cc2ccccc2)CC1 | 79* | i | -11 | i | i | i
NS(=O)(=O)c1ccc(CCNC(=O)C(c2ccccc2)c2ccccc2)cc1 | i | i | -17 | i | i | i
OC1CN=C2C=CC=CN2C1 (configuration not stated) | i | i | 54* | i | i | i
N#C/C(=C\c1ccccc1OCC(=O)O)c1nc2ccccc2[nH]1 | i | i | -4 | i | i | i
CCN(CC)/C(=N\S(=O)(=O)c1ccc(F)cc1)c1ccccc1 | i | i | 1 | i | i | i
COc1ccc(C(=O)CSc2ccc(-c3ccccc3)nn2)cc1 | i | i | -3 | i | i | i
CC1CCN(S(=O)(=O)c2ccc(Cl)cc2Br)CC1 | i | i | 5 | i | i | i
Cc1csc(SCC(=O)NC2CCC(C)CC2)n1 (configuration not stated) | i | i | -4 | i | i | i
CCc1ccc(NC(=O)N(CCCN2CCOCC2)Cc2cccs2)cc1 | 51* | i | -8 | i | i | i
Cc1cccnc1NC(=O)c1csnn1 | i | i | 2 | i | i | i
c1ccc(-c2ccccc2OCCOCCN2CCc3ccccc3C2)cc1 | i | i | -1 | i | i | i
COc1ccc(/C=C2\SC(=S)N(N3C(=O)CCC3=O)C2=O)cc1O | i | i | 3 | i | 144* | i
COc1ccc(CNC2CCCC2)c(OC)c1OC | i | i | 4 | i | i | i
COc1cccc2nc3cc(C)c(C)cc3nc12 | i | i | 70* | i | i | i
Oc1ccc(/C=N/NC(=S)N/N=C/c2ccc(O)cc2)cc1 | i | i | 115* | i | i | i
Oc1c(N=Nc2ccccc2)sc2ccccc12 | i | i | 56* | i | i | i
Cn1cccc1Cc1nnc(SCC(=O)NCC2CCCO2)n1C (configuration not stated) | i | i | 2 | i | i | i
Cn1c(=O)[nH]c(=O)c2c1nc(N1CCN(Cc3ccccc3)CC1)n2CCCc1ccccc1 | i | i | -8 | i | i | i

Screening data: PubChem BioAssay, several laboratories
